According to ChEMBL document CHEMBL1140391, “8-Substituted 3,4-dihydroquinolinones as a novel scaffold for atypical antipsychotic activity” (Bioorg Med Chem Lett, 2005):

Legend:
[1] = target: D(2) dopamine receptor (Homo sapiens, UniProt P14416); assay: Binding affinity against Dopamine receptor D2 expressed in CHO cells; type: cell-based
Method in brief: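 Radioligand binding with [³H]spiperone on membranes of CHO cells expressing human DA D₂ receptors. Membranes and radioligand were incubated 120 min with or without varying compound concentrations. Haloperidol at high concentration defined nonspecific binding. Bound label was separated by vacuum filtration and counted by liquid scintillation. IC₅₀ was fitted by nonlinear regression and converted to Ki with Cheng–Prusoff.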

[2] = target: 5-hydroxytryptamine receptor 2A (Homo sapiens, UniProt P28223); assay: Binding affinity for 5-hydroxytryptamine 2A receptor expressed in 3T3 cells; type: cell-based
Chain of 5-hydroxytryptamine receptor 2A (P28223 whole entry): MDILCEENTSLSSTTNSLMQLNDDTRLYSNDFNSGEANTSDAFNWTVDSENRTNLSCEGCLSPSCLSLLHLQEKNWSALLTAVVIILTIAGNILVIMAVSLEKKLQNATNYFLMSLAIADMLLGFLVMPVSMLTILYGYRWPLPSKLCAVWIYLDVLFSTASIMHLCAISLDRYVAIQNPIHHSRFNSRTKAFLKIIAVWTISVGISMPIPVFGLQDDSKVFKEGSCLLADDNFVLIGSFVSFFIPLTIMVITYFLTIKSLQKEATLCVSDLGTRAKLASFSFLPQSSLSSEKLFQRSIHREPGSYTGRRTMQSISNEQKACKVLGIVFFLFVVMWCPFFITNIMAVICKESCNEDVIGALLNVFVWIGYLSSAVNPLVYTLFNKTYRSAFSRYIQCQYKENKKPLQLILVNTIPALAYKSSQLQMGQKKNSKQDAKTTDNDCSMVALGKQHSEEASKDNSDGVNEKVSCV
Method in brief: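 [³H]Ketanserin displacement on membranes of Swiss 3T3 cells expressing human 5-HT2A receptors. Incubation was 120 min across varying compound concentrations. Nonspecific binding came from high unlabeled ketanserin. Bound and free label were separated by vacuum filtration, and bound label was quantified by liquid scintillation. Percent inhibition of specific binding was fitted by nonlinear regression to give IC₅₀, then converted to Ki with Cheng–Prusoff.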

Chain of D(2) dopamine receptor (P14416 whole entry): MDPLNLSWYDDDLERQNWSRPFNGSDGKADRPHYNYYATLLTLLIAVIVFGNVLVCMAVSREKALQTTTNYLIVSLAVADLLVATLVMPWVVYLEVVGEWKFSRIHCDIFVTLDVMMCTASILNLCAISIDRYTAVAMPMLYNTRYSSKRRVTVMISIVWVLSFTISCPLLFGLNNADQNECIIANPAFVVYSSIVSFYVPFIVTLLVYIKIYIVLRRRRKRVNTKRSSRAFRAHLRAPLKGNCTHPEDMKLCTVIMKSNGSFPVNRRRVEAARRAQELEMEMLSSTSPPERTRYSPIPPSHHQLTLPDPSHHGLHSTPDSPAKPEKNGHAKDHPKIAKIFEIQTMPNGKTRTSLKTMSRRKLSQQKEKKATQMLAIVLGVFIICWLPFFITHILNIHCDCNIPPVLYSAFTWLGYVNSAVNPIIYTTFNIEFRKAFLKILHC

SMILES | Ki [1] [nM] | Ki [2] [nM]
CC1(C)CCNc2c(CCN3CCN(c4nsc5ccccc45)CC3)cc(F)cc21 | 55 | 0.28
CC1CCN(C(=O)c2ccccc2)c2c(CCN3CCN(c4nsc5ccccc45)CC3)cccc21 (configuration not stated) | 16 | 0.61
CC(=O)N1CCC(C)c2c(C)ccc(CCN3CCN(c4noc5ccccc45)CC3)c21 (configuration not stated) | 17 | 0.32
CC1CCN(C(=O)C2CCCCC2)c2c(CCN3CCN(c4nsc5ccccc45)CC3)cccc21 (configuration not stated) | 25 | 0.59
CC1(C)CCNc2c(CCN3CCN(c4nsc5ccccc45)CC3)cccc21 | 59 | 0.18
CC1Cc2cccc(CCN3CCN(c4nsc5ccccc45)CC3)c2NC1=O (configuration not stated) | 73 | 1.06
Cc1cc(CCN2CCN(c3noc4ccccc34)CC2)c2c(c1)C(C)CC(=O)N2 (configuration not stated) | 35 | 0.28
CC1CC(=O)Nc2c(CCN3CCN(c4n[s+]([O-])c5ccccc45)CC3)cc(F)cc21 (configuration not stated) | 92 | 2.23
O=C1CCc2cccc(CCN3CCN(c4nsc5ccccc45)CC3)c2N1 | > 100 | 0.28
CC1CC(=O)Nc2c(CCN3CCN(c4nsc5ccccc45)CC3)cc(F)cc21 (configuration not stated) | 15 | 0.17
CC(=O)N1CCC(C)c2cc(F)cc(CCN3CCN(c4nsc5ccccc45)CC3)c21 (configuration not stated) | 18 | 0.44
CC1CC(=O)N(C)c2c(CCN3CCN(c4nsc5ccccc45)CC3)cccc21 (configuration not stated) | 81 | 0.17
Cc1ccc(CCN2CCN(c3nsc4ccccc34)CC2)c2c1C(C)CC(=O)N2 (configuration not stated) | 11 | 0.13
CC1CC(=O)Nc2c(CCN3CCN(c4noc5ccccc45)CC3)cccc21 (configuration not stated) | > 100 | 190
CC(=O)N1CCC(c2ccccc2)c2cccc(CCN3CCN(c4nsc5ccccc45)CC3)c21 (configuration not stated) | 12 | 2.15
CC(=O)N1CCC(C)c2cc(F)cc(CCN3CCN(c4noc5ccccc45)CC3)c21 (configuration not stated) | 29 | 0.29
COc1cccc(CC(=O)N2CCC(C)c3cccc(CCN4CCN(c5nsc6ccccc56)CC4)c32)c1 (configuration not stated) | 4 | 1.07
CC1CC(=O)Nc2c(CCN3CCN(c4nsc5ccccc45)CC3)cccc21 (configuration not stated) | 21 | 0.22
O=C1CC(c2ccccc2)c2cccc(CCN3CCN(c4nsc5ccccc45)CC3)c2N1 (configuration not stated) | – | 0.18
CC(=O)N1CCC(C)c2cccc(CCN3CCN(c4nsc5ccccc45)CC3)c21 (configuration not stated) | 17 | 0.3
CC(=O)N1CCC(C)c2cc(Cl)cc(CCN3CCN(c4nsc5ccccc45)CC3)c21 (configuration not stated) | > 50 | 0.31
CC1CC(=O)Nc2c(CCN3CCN(c4noc5ccccc45)CC3)cc(F)cc21 (configuration not stated) | > 100 | 0.28
CC1CC(=O)Nc2c(CCN3CCN(c4nsc5ccccc45)CC3)cc(Cl)cc21 (configuration not stated) | > 100 | 0.05
CC(=O)N1CCC(C)c2c(C)ccc(CCN3CCN(c4nsc5ccccc45)CC3)c21 (configuration not stated) | 12 | 0.75
